This note sets out measurements from article PMC9389372 (RSC Advances, 2022).

One data set addresses T1, MAO-A (Homo sapiens, UniProt P21397).
T1 sequence (P21397 1-527): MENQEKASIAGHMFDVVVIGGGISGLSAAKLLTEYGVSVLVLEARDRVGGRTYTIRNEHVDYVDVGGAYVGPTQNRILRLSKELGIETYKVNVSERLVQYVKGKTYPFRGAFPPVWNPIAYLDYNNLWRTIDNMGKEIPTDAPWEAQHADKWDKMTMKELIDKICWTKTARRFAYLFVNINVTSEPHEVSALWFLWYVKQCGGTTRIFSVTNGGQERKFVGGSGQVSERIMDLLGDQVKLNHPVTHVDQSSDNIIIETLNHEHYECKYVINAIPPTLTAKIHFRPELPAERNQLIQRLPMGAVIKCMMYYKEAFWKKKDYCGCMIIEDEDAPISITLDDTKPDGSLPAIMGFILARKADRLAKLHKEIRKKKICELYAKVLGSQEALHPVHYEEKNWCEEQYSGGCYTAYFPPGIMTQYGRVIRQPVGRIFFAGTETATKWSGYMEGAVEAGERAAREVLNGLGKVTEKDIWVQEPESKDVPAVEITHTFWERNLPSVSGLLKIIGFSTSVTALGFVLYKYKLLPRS
In words: MAO-A inhibition, in vitro fluorometric method. It counts as biochemical. Particulars: for inhibition at 100 µM / inhibition at 1000 µM: read-out: MAO-A % inhibition.

The target in a further data set is beta amyloid 1–42 (Aβ42) (Homo sapiens, UniProt P05067). In words: fluorometric beta amyloid 1–42. It counts as biochemical. The settings on record: for inhibition at 0.01 µM / inhibition at 0.1 µM / inhibition at 1 µM / inhibition at 10 µM: read-out: Percent inhibition of beta amyloid 1–42 (Aβ42) peptide aggregation.
For another data set, the target named is T2, MAO-B (Homo sapiens, UniProt P27338).
T2 sequence (P27338 1-520): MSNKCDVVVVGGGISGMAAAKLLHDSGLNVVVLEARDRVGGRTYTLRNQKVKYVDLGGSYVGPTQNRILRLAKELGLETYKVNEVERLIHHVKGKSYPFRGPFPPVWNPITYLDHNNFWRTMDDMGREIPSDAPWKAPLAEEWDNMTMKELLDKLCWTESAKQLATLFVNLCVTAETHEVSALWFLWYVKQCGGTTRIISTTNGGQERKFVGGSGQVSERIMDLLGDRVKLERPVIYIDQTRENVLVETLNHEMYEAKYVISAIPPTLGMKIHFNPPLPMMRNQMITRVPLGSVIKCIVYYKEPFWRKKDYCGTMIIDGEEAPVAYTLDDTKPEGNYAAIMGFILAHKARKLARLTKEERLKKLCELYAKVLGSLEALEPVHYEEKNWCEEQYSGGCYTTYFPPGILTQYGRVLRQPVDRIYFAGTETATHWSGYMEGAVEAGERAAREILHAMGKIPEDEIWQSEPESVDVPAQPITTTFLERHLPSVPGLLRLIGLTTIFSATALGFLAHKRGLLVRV
In words: MAO-B inhibition, in vitro fluorometric method. It is filed as biochemical.

Data set [1] addresses human butyrylcholinesterase (Homo sapiens, UniProt P06276). In words: BChE inhibition, modified Ellman's spectrophotometric method. Particulars: for inhibition at 100 µM / inhibition at 1000 µM: read-out: BChE % inhibition. It is filed as biochemical.
Data set [2] has as its target Human acetylcholinesterase (Homo sapiens, UniProt P22303). In words: AChE inhibition, modified Ellman's spectrophotometric method. It is filed as biochemical. Particulars: for inhibition at 1000 µM: read-out: AChE % inhibition, 10^−3 M.
Another data set is described as follows: Cytotoxicity, MTT assay. It is filed as cell-based. Particulars: mouse, NIH/3T3 mouse embryonic fibroblast cells. The method, boiled down:
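NIH/3T3 mouse embryonic fibroblasts, incubated according to the supplier's recommendation, were seeded at 1 × 10⁴ cells per well. Viability was read by MTT assay following the group's previously described standard procedure.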

human butyrylcholinesterase, sequence (P06276 29-602): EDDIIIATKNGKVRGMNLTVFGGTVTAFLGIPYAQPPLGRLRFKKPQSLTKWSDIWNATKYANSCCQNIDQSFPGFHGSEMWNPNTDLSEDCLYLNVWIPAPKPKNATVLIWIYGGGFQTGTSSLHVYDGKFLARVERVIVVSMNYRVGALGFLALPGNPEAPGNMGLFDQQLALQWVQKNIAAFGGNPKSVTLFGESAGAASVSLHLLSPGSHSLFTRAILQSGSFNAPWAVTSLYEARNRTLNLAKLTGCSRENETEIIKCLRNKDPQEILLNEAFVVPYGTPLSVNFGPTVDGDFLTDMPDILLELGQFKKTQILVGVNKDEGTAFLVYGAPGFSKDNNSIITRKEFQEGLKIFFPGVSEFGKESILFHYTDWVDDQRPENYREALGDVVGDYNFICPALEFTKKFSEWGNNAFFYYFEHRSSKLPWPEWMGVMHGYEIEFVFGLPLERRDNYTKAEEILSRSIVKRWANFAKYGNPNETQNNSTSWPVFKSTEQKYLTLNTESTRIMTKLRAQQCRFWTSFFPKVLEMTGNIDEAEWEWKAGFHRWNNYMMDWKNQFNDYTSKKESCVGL
beta amyloid 1–42 (Aβ42), sequence (P05067 672-713): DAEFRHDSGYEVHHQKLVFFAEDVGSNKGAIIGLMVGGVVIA
Human acetylcholinesterase, sequence (P22303 32-614): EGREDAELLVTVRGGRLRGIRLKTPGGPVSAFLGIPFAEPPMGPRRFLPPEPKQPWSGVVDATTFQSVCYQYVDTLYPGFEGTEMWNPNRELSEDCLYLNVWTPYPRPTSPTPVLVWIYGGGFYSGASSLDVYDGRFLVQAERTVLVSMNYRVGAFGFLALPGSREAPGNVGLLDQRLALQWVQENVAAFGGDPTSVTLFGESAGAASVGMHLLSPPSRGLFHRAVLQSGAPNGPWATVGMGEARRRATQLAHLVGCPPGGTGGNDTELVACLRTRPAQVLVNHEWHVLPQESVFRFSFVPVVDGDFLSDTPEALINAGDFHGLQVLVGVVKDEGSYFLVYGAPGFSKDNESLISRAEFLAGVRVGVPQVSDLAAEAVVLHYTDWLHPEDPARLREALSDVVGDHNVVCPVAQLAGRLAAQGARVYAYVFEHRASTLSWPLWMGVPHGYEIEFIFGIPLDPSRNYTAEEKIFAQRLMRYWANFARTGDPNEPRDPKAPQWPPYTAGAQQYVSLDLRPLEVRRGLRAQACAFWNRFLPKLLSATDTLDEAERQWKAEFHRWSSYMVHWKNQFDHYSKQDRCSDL

Take `COc1ccc2sc(NC(=O)c3ccc(CN4CCN(CCN(C)C)CC4)cc3)nc2c1` [4m, 4-((4-(2-(Dimethylamino)ethyl)piperazine-1-yl)methyl)-N-(5-methoxybenzo[d]thiazol-2-yl)benzamide]: at MAO-A, the IC50 is more than 100 µM, the inhibition at 100 µM is 37.9 ± 0.8% and the inhibition at 1000 µM turned out to be 61.3 ± 0.9%. In addition, on beta amyloid 1–42 (Aβ42), the IC50 was 0.199 ± 0.0088 µM, the inhibition at 0.01 µM came to 53.6 ± 1%, the inhibition at 0.1 µM was determined as 72.5 ± 2.2% and the inhibition at 1 µM stood at 88.9 ± 2%. The inhibition at 10 µM at beta amyloid 1–42 (Aβ42) is 94.7 ± 2.1%. In addition, half-maximal inhibition on MAO-B (IC50) was put at 0.0567 ± 0.0022 µM. Besides, in data set [1], the IC50 was more than 1000 µM, the inhibition at 100 µM was 31.9 ± 0.8% and the inhibition at 1000 µM came out at 42.4 ± 0.8%. For the same compound, in data set [2], the IC50 was found to be 0.0278 ± 0.001 µM and the inhibition at 1000 µM worked out at 95.3 ± 1.2%.
`CN(C)CCN1CCN(Cc2ccc(C(=O)Nc3nc4ccccc4s3)cc2)CC1` [4f, N-(Benzo[d]thiazol-2-yl)-4-((4-(2-(dimethylamino)ethyl)piperazine-1-yl)methyl)benzamide]: on MAO-A, the half-maximal inhibitory concentration (IC50) was more than 100 µM, the inhibition at 100 µM is 41.3 ± 0.9% and the inhibition at 1000 µM amounted to 67.9 ± 1.1%. Besides, on beta amyloid 1–42 (Aβ42), the inhibition at 0.01 µM amounted to 58.6 ± 1.1%, the inhibition at 0.1 µM turned out to be 80.8 ± 2.1%, the inhibition at 1 µM stood at 90.6 ± 3.1% and the inhibition at 10 µM was 97.3 ± 3.2%. Further, inhibition in the data set “Cytotoxicity, MTT assay” was half-maximal at 72.9 ± 2.7 µM (IC50). For the same compound, in data set [1], the IC50 is more than 1000 µM, the inhibition at 100 µM is 32.8 ± 0.6% and the inhibition at 1000 µM amounted to 45.3 ± 0.9%. In data set [2], the inhibition at 1000 µM turned out to be 96.4 ± 1.4%.
For the compound `CN1CCN(Cc2ccc(C(=O)Nc3nc4ccccc4s3)cc2)CC1` [4a, N-(Benzo[d]thiazol-2-yl)-4-((4-methylpiperazine-1-yl)methyl)benzamide], at MAO-A, the IC50 was more than 100 µM, the inhibition at 100 µM amounted to 38.6 ± 0.7% and the inhibition at 1000 µM is 55.3 ± 0.9%. Moreover, at beta amyloid 1–42 (Aβ42), the IC50 amounted to 0.256 ± 0.011 µM, the inhibition at 0.01 µM is 47.4 ± 1.1%, the inhibition at 0.1 µM was 70.4 ± 2.8% and the inhibition at 1 µM worked out at 86.4 ± 2.7%. Further, the inhibition at 10 µM at beta amyloid 1–42 (Aβ42) is 91.9 ± 3.1%. This compound also yielded an IC50 on MAO-B of 0.0674 ± 0.0031 µM. Moreover, in data set [1], the IC50 is more than 1000 µM, the inhibition at 100 µM was 26.5 ± 0.8% and the inhibition at 1000 µM stood at 38.6 ± 0.7%. In data set [2], the midpoint of inhibition, the IC50, lay at 0.0563 ± 0.0025 µM and the inhibition at 1000 µM was 93.3 ± 1.4%.
